# Source: ChEMBL document CHEMBL1143425, “Paradoxical growth effect of caspofungin observed on biofilms and planktonic cells of five different Candida species” (2007)
# Calls of active or inactive are those of the source.
# Key:
# Candida albicans [1] = test: Antimicrobial activity against Candida albicans BR-A2 grown as planktonic cell after 48 hrs by XTT reduction assay; format: functional
# Outline: (§1)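 Planktonic broth microdilution followed CLSI M27-A2, with caspofungin dissolved in water. After 48 h, XTT-menadione was added to the wells and plates were kept 1 h at 35°C in the dark. Plates were then centrifuged and supernatant A490 was read. MIC was the lowest concentration giving a 50% decrease in metabolic activity versus drug-free control. Paradoxical growth was defined as ≥20% of control activity above the MIC.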
# Candida tropicalis [2] = test: Antimicrobial activity against Candida tropicalis BR-A8 grown as planktonic cell after 48 hrs by XTT reduction assay; format: functional; outline: as §1
# Candida parapsilosis [3] = test: Antimicrobial activity against Candida parapsilosis BR-A26 grown as planktonic cell after 48 hrs by XTT reduction assay; format: functional; details: Lodderomyces parapsilosis; outline: as §1
# Candida parapsilosis [4] = test: Antimicrobial activity against Candida parapsilosis BR-A28 grown as planktonic cell after 48 hrs by XTT reduction assay; format: functional; details: Lodderomyces parapsilosis; outline: as §1
# Candida orthopsilosis [5] = test: Antimicrobial activity against Candida orthopsilosis BR-A35 grown as planktonic cell after 48 hrs by XTT reduction assay; format: functional; details: Lodderomyces orthopsilosis
# Outline: (§2)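 Planktonic cells were tested by CLSI M27-A2 broth microdilution with caspofungin in water, incubated 48 h. XTT-menadione was added to each well, plates were held 1 h at 35°C in the dark and centrifuged, and supernatant absorbance was read at 490 nm. MIC was defined as 50% decrease in metabolic activity versus drug-free control. PG was defined as ≥20% of control activity at concentrations above MIC.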
# Candida orthopsilosis [6] = test: Antimicrobial activity against Candida orthopsilosis BR-A39 grown as planktonic cell after 48 hrs by XTT reduction assay; format: functional; details: Lodderomyces orthopsilosis; outline: as §1
# Candida orthopsilosis [7] = test: Antimicrobial activity against Candida orthopsilosis BR-A37 grown as planktonic cell assessed as concentration producing paradoxical growth after 48 hrs by XTT reduction assay; format: functional; outline: as §2
# Candida metapsilosis [8] = test: Antimicrobial activity against Candida metapsilosis BR-A41 grown as planktonic cell after 48 hrs by XTT reduction assay; format: functional; details: Lodderomyces metapsilosis; outline: as §2
# Candida albicans [9] = test: Antimicrobial activity against Candida albicans BR-A4 grown as planktonic cell assessed as paradoxical growth after 48 hrs by XTT reduction assay; format: functional, organism-based; outline: as §2
# Candida orthopsilosis [10] = test: Antimicrobial activity against Candida orthopsilosis BR-A34 grown as planktonic cell assessed as concentration producing paradoxical growth after 48 hrs by XTT reduction assay; format: functional; outline: as §2
# Candida parapsilosis [11] = test: Antimicrobial activity against Candida parapsilosis 22019 grown as planktonic cell assessed as paradoxical growth after 48 hrs by XTT reduction assay; format: functional
# Outline: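 Planktonic broth microdilution followed CLSI M27-A2, with caspofungin dissolved in water. After 48 h, XTT-menadione was added to each well and plates were incubated 1 h at 35°C in the dark. Cells were pelleted by centrifugation and the supernatant was read at 490 nm. MIC was the lowest concentration giving a 50% drop in metabolic activity versus the drug-free control. PG was ≥20% of drug-free activity above the MIC.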
# Candida tropicalis [12] = test: Antimicrobial activity against Candida tropicalis BR-A24 grown as biofilm after 48 hrs by XTT reduction assay; format: functional
# Outline: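 Isolates were grown on Sabouraud agar (30°C, 24 h), then overnight in RPMI 1640 with MOPS, pH 7.0, at 35°C with shaking. Cells were washed and set to ~1 × 10^7 cells/ml, attached 1.5 h at 37°C, and grown 24 h. Biofilms were then exposed to caspofungin in 10 twofold dilutions (2–1,024 μg/ml) for 48 h at 35°C with shaking. Read-out was XTT-menadione, 1 h, 35°C, dark, A490, cell-free blank subtracted. MIC was the 50% drop in activity versus drug-free control. Tested in duplicate.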
# Candida parapsilosis [13] = test: Antimicrobial activity against Candida parapsilosis BR-A26 grown as biofilm after 48 hrs by XTT reduction assay; format: functional; details: Lodderomyces parapsilosis
# Outline: (§3)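 Clinical isolates were grown overnight (18 h, 35°C, 120 rpm) in RPMI 1640 with MOPS, pH 7.0, then washed and set to ~1 × 10^7 cells/ml. Cells attached for 1.5 h at 37°C, 75 rpm, then biofilms grew 24 h. Caspofungin was given as doubling dilutions of 2–1,024 μg/ml for 48 h at 35°C, 75 rpm. Read-out was XTT-menadione in PBS, 1 h at 35°C in the dark, A490, cell-free blank subtracted. MIC was a 50% drop in activity versus drug-free; PG was >50% of control above MIC. Run in duplicate.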
# Candida parapsilosis [14] = test: Antimicrobial activity against Candida parapsilosis BR-A27 grown as biofilm after 48 hrs by XTT reduction assay; format: functional; details: Lodderomyces parapsilosis; outline: as §3
# Candida metapsilosis [15] = test: Antimicrobial activity against Candida metapsilosis BR-A40 grown as biofilm after 48 hrs by XTT reduction assay; format: functional; details: Lodderomyces metapsilosis
# Outline: (§4)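 Sabouraud-grown cells were shaken overnight (18 h, 120 rpm, 35°C) in RPMI 1640 with MOPS at pH 7.0, then washed and set at ~1 × 10^7 cells/ml. Attachment lasted 1.5 h at 37°C, and growth ran 24 h before challenge. Caspofungin was added in RPMI at 2–1,024 μg/ml (10 doublings) for 48 h at 35°C with shaking. XTT-menadione was read at 490 nm after 1 h at 35°C in the dark, with blank wells subtracted. MIC was taken as 50% reduction versus drug-free wells, and PG as >50% of control above MIC. Assays were run in duplicate.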
# Candida metapsilosis [16] = test: Antimicrobial activity against Candida metapsilosis BR-A41 grown as biofilm after 48 hrs by XTT reduction assay; format: functional; details: Lodderomyces metapsilosis; outline: as §4
# Candida metapsilosis [17] = test: Antimicrobial activity against Candida metapsilosis BR-A43 grown as biofilm after 48 hrs by XTT reduction assay; format: functional; details: Lodderomyces metapsilosis; outline: as §4
# Candida albicans [18] = test: Antimicrobial activity against Candida albicans BR-A7 grown as biofilm assessed as concentration producing paradoxical growth after 48 hrs by XTT reduction assay; format: functional; outline: as §4
# Candida parapsilosis [19] = test: Antimicrobial activity against Candida parapsilosis BR-A30 grown as biofilm assessed as paradoxical growth after 48 hrs by XTT reduction assay; format: functional, organism-based; outline: as §3
# Candida orthopsilosis [20] = test: Antimicrobial activity against Candida orthopsilosis BR-A34 grown as biofilm assessed as concentration producing paradoxical growth after 48 hrs by XTT reduction assay; format: functional; outline: as §4
# Candida metapsilosis [21] = test: Antimicrobial activity against Candida metapsilosis BR-A44 grown as biofilm assessed as concentration producing paradoxical growth after 48 hrs by XTT reduction assay; format: functional; outline: as §4
# Candida parapsilosis [22] = test: Antimicrobial activity against Candida parapsilosis 22019 grown as biofilm assessed as concentration producing paradoxical growth after 48 hrs by XTT reduction assay; format: functional; outline: as §4
# Candida tropicalis [23] = test: Effect on morphology in Candida tropicalis grown as planktonic cells assessed as inhibition of hyphae and pseudohyphae at 8 ug/ml after 48 hrs; format: functional, organism-based
# Outline: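 Clinical isolates were tested by CLSI M27-A2 broth microdilution with caspofungin dissolved in sterile water. After 48 h incubation, cells were taken from drug-containing and drug-free control wells. They were examined by light microscopy at ×400 for hyphae or pseudohyphae, rounding or clumping, and enlarged globose cells.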
# Candida tropicalis [24] = test: Effect on morphology in Candida tropicalis grown as biofilm assessed as inhibition of hyphae and pseudohyphae at 8 ug/ml after 48 hrs; format: functional, organism-based
# Outline: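 Overnight RPMI 1640 cultures (MOPS, pH 7.0) were washed and set to about 1 × 10^7 cells/ml, then attached to polystyrene wells for 1.5 h at 37°C at 75 rpm. After 24 h biofilm growth, wells were washed and given doubling caspofungin dilutions (2–1,024 μg/ml in RPMI) for 48 h at 35°C at 75 rpm. Biofilms were viewed in situ by inverted light microscopy at ×200 alongside drug-free wells.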
structure (smiles),measurement,setting,value
CC[C@H](C)C[C@H](C)CCCCCCCCC(=O)N[C@H]1C[C@@H](O)[C@@H](NCCN)NC(=O)[C@@H]2[C@@H](O)CCN2C(=O)[C@H]([C@H](O)CCN)NC(=O)[C@H]([C@H](O)[C@@H](O)c2ccc(O)cc2)NC(=O)[C@@H]2C[C@@H](O)CN2C(=O)[C@H]([C@@H](C)O)NC1=O [CASPOFUNGIN],MIC,Candida albicans [1],0.5 µg/mL
same,MIC,Candida tropicalis [2],1 µg/mL
same,MIC,Candida parapsilosis [3],2 µg/mL
same,MIC,Candida parapsilosis [4],2 µg/mL
same,MIC,Candida orthopsilosis [5],1 µg/mL
same,MIC,Candida orthopsilosis [6],2 µg/mL
same,Activity,Candida orthopsilosis [7],32 µg/mL
same,MIC,Candida metapsilosis [8],2 µg/mL
same,Activity,Candida albicans [9],Active
same,Activity,Candida orthopsilosis [10],4 µg/mL
same,Activity,Candida parapsilosis [11],8 µg/mL
same,MIC,Candida tropicalis [12],2 µg/mL
same,MIC,Candida parapsilosis [13],256 µg/mL
same,MIC,Candida parapsilosis [14],256 µg/mL
same,MIC,Candida metapsilosis [15],2 µg/mL
same,MIC,Candida metapsilosis [16],2 µg/mL
same,MIC,Candida metapsilosis [17],2 µg/mL
same,Activity,Candida albicans [18],16 µg/mL
same,Activity,Candida parapsilosis [19],Active
same,Activity,Candida orthopsilosis [20],32 µg/mL
same,Activity,Candida metapsilosis [21],16 µg/mL
same,Activity,Candida parapsilosis [22],16 µg/mL
same,Activity,Candida tropicalis [23],Active
same,Activity,Candida tropicalis [24],Active
